Source: ChEMBL document CHEMBL5724801, “EUbOPEN Chemogenomics Library - Multiplex” (2024)
Values joined by “and” are separate entries in the source; they are usually repeats but may differ in a detail not shown here. Equal values may be shown once.

Test system: Fibroblast
Experiment: Multiplex assay against human fibroblast
Format: toxicity, cell-based
Summary of the method: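 Live cells were stained at seeding with Hoechst33342, BioTracker Green Microtubule Cytoskeleton Dye, MitoTracker Red and Annexin V Alexa Fluor 680. Following compound addition, they were imaged on a CQ1 microscope at 37°C and 5% CO2 and gated by CellPathfinder machine learning into Hoechst high-intensity objects or normal cells, with normal cells split into healthy, pyknosed or fragmented nuclei and pyknosed cells into mitotic or apoptotic. Tubulin, mitochondrial-mass and membrane-permeability phenotypes are per cents of healthy-nucleus cells.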

[1] = 12 h, 1 µM, compound concentration 1 uM
[2] = 12 h, 10 µM, compound concentration 10 uM
[3] = 24 h, 1 µM, compound concentration 1 uM
[4] = 24 h, 10 µM, compound concentration 10 uM
[5] = 48 h, 1 µM, compound concentration 1 uM
[6] = 48 h, 10 µM, compound concentration 10 uM

FC(F)(F)c1ccccc1-c1cc(C(F)(F)F)c2[nH]c(C3=NOC4(CCCCC4)C3)nc2c1
Population Apoptotic (%) [1]: 11.43% and 13.33% | Population Fragmented Nuclei (%) [1]: 11.76% and 2.87% | Population Healthy Nuclei (%) [1]: 56.56% and 79.89% | Population Hoechst High Intensity Objects (%) [1]: 0% | Population Membrane Permeable-Phenotype (%) [1]: 8% and 4.32% | Population Mitochondria Different-Phenotype (%) [1]: 4.8% and 10.07% | Population Mitotic Cells (%) [1]: 88.57% and 86.67% | Population Normal (%) [1]: 100% | Population Pyknosed Nuclei (%) [1]: 31.67% and 17.24% | Population Tubulin-Different-Phenotype (%) [1]: 12.8% and 20.14% | Total Cell Count [1]: 221 and 174 | Population Apoptotic (%) [2]: 7.62% and 14.29% | Population Fragmented Nuclei (%) [2]: 10% and 8.05% | Population Healthy Nuclei (%) [2]: 42.27% and 63.79% | Population Hoechst High Intensity Objects (%) [2]: 0% | Population Membrane Permeable-Phenotype (%) [2]: 12.9% and 5.41% | Population Mitochondria Different-Phenotype (%) [2]: 19.35% and 15.32% | Population Mitotic Cells (%) [2]: 92.38% and 85.71% | Population Normal (%) [2]: 100% | Population Pyknosed Nuclei (%) [2]: 47.73% and 28.16% | Population Tubulin-Different-Phenotype (%) [2]: 30.11% and 51.35% | Total Cell Count [2]: 220 and 174 | Population Apoptotic (%) [3]: 10.91% and 15.62% | Population Fragmented Nuclei (%) [3]: 8.06% and 4.79% | Population Healthy Nuclei (%) [3]: 69.76% and 78.19% | Population Hoechst High Intensity Objects (%) [3]: 0% | Population Membrane Permeable-Phenotype (%) [3]: 3.47% and 3.4% | Population Mitochondria Different-Phenotype (%) [3]: 7.51% and 4.08% | Population Mitotic Cells (%) [3]: 89.09% and 84.38% | Population Normal (%) [3]: 100% | Population Pyknosed Nuclei (%) [3]: 22.18% and 17.02% | Population Tubulin-Different-Phenotype (%) [3]: 17.92% and 18.37% | Total Cell Count [3]: 248 and 188 | Population Apoptotic (%) [4]: 13% and 17.86% | Population Fragmented Nuclei (%) [4]: 7.66% and 9.09% | Population Healthy Nuclei (%) [4]: 44.5% and 60.96% | Population Hoechst High Intensity Objects (%) [4]: 0% | Population Membrane Permeable-Phenotype (%) [4]: 7.53% and 4.39% | Population Mitochondria Different-Phenotype (%) [4]: 25.81% and 29.82% | Population Mitotic Cells (%) [4]: 87% and 82.14% | Population Normal (%) [4]: 100% | Population Pyknosed Nuclei (%) [4]: 47.85% and 29.95% | Population Tubulin-Different-Phenotype (%) [4]: 69.89% and 65.79% | Total Cell Count [4]: 209 and 187 | Population Apoptotic (%) [5]: 20.83% and 16.67% | Population Fragmented Nuclei (%) [5]: 8.37% and 6.59% | Population Healthy Nuclei (%) [5]: 82.51% and 86.81% | Population Hoechst High Intensity Objects (%) [5]: 0% | Population Membrane Permeable-Phenotype (%) [5]: 1.38% and 1.27% | Population Mitochondria Different-Phenotype (%) [5]: 10.14% and 2.53% | Population Mitotic Cells (%) [5]: 79.17% and 83.33% | Population Normal (%) [5]: 100% | Population Pyknosed Nuclei (%) [5]: 9.13% and 6.59% | Population Tubulin-Different-Phenotype (%) [5]: 7.83% and 18.99% | Total Cell Count [5]: 263 and 182 | Population Fragmented Nuclei (%) [6]: 9.33% and 11.92% | Population Healthy Nuclei (%) [6]: 78.22% and 73.06% | Population Hoechst High Intensity Objects (%) [6]: 0% | Population Membrane Permeable-Phenotype (%) [6]: 0.57% and 4.26% | Population Mitochondria Different-Phenotype (%) [6]: 13.64% and 7.8% | Population Mitotic Cells (%) [6]: 96.43% and 55.17% | Population Normal (%) [6]: 100% | Population Pyknosed Nuclei (%) [6]: 12.44% and 15.03% | Population Tubulin-Different-Phenotype (%) [6]: 38.64% and 60.99% | Total Cell Count [6]: 225 and 193

Cc1ccc(F)cc1C(=O)Nc1ccc(C(=O)N2Cc3cccn3Cc3ccccc32)c(Cl)c1 [LIXIVAPTAN]
Population Apoptotic (%) [1]: 40% and 50% | Population Fragmented Nuclei (%) [1]: 11% and 30% | Population Healthy Nuclei (%) [1]: 73% and 47% | Population Hoechst High Intensity Objects (%) [1]: 5% and 3% | Population Membrane Permeable-Phenotype (%) [1]: 0% and 1% | Population Mitochondria Different-Phenotype (%) [1]: 3% and 9% | Population Mitotic Cells (%) [1]: 59% and 50% | Population Normal (%) [1]: 94% and 96% | Population Pyknosed Nuclei (%) [1]: 15% and 21% | Population Tubulin-Different-Phenotype (%) [1]: 28% and 38% | Total Cell Count [1]: 186 and 117 | Population Apoptotic (%) [2]: 34% and 31% | Population Fragmented Nuclei (%) [2]: 18% and 27% | Population Healthy Nuclei (%) [2]: 58% and 46% | Population Hoechst High Intensity Objects (%) [2]: 0% and 5% | Population Membrane Permeable-Phenotype (%) [2]: 2% and 6% | Population Mitochondria Different-Phenotype (%) [2]: 5% and 10% | Population Mitotic Cells (%) [2]: 65% and 68% | Population Normal (%) [2]: 99% and 94% | Population Pyknosed Nuclei (%) [2]: 23% and 25% | Population Tubulin-Different-Phenotype (%) [2]: 62% and 72% | Total Cell Count [2]: 137 and 179 | Population Apoptotic (%) [3]: 50% and 32% | Population Fragmented Nuclei (%) [3]: 12% and 33% | Population Healthy Nuclei (%) [3]: 73% and 43% | Population Hoechst High Intensity Objects (%) [3]: 1% and 3% | Population Membrane Permeable-Phenotype (%) [3]: 1% and 5% | Population Mitochondria Different-Phenotype (%) [3]: 0% and 5% | Population Mitotic Cells (%) [3]: 50% and 67% | Population Normal (%) [3]: 98% and 96% | Population Pyknosed Nuclei (%) [3]: 14% and 23% | Population Tubulin-Different-Phenotype (%) [3]: 33% and 52% | Total Cell Count [3]: 172 and 126 | Population Apoptotic (%) [4]: 25% and 51% | Population Fragmented Nuclei (%) [4]: 19% and 26% | Population Healthy Nuclei (%) [4]: 63% and 51% | Population Hoechst High Intensity Objects (%) [4]: 0% and 5% | Population Membrane Permeable-Phenotype (%) [4]: 2% and 11% | Population Mitochondria Different-Phenotype (%) [4]: 8% and 12% | Population Mitotic Cells (%) [4]: 75% and 48% | Population Normal (%) [4]: 99% and 94% | Population Pyknosed Nuclei (%) [4]: 17% and 22% | Population Tubulin-Different-Phenotype (%) [4]: 63% and 82% | Total Cell Count [4]: 142 and 174 | Population Apoptotic (%) [5]: 63% and 50% | Population Fragmented Nuclei (%) [5]: 18% and 37% | Population Healthy Nuclei (%) [5]: 68% and 40% | Population Hoechst High Intensity Objects (%) [5]: 8% and 0% | Population Membrane Permeable-Phenotype (%) [5]: 0% and 4% | Population Mitochondria Different-Phenotype (%) [5]: 3% and 11% | Population Mitotic Cells (%) [5]: 36% and 50% | Population Normal (%) [5]: 91% and 99% | Population Pyknosed Nuclei (%) [5]: 13% and 21% | Population Tubulin-Different-Phenotype (%) [5]: 28% and 53% | Total Cell Count [5]: 181 and 111 | Population Apoptotic (%) [6]: 70% and 73% | Population Fragmented Nuclei (%) [6]: 25% and 36% | Population Healthy Nuclei (%) [6]: 62% and 51% | Population Hoechst High Intensity Objects (%) [6]: 2% and 5% | Population Membrane Permeable-Phenotype (%) [6]: 0% and 6% | Population Mitochondria Different-Phenotype (%) [6]: 13% | Population Mitotic Cells (%) [6]: 29% and 26% | Population Normal (%) [6]: 97% and 94% | Population Pyknosed Nuclei (%) [6]: 11% | Population Tubulin-Different-Phenotype (%) [6]: 69% and 78% | Total Cell Count [6]: 149 and 170
